Reference: ChEMBL document CHEMBL1641579, “Synthesis and biological evaluation of 7-substituted-1-(3-bromophenylamino)isoquinoline-4-carbonitriles as inhibitors of myosin light chain kinase and epidermal growth factor receptor” (Bioorg Med Chem, 2011)

Columns and labels:
[1] = biological target: Mitogen-activated protein kinase kinase kinase 9 (Homo sapiens) (UniProt P80192); experiment: Inhibition of MLK1 assessed as residual activity at 10 uM
In short: (§1)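 Panel screen by radioactive kinase assay at a single inhibitor concentration. Score is the percent activity remaining relative to DMSO controls (100%).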

[2] = biological target: Serine/threonine-protein kinase PAK 6 (Homo sapiens) (UniProt Q9NQU5); experiment: Inhibition of PAK6 assessed as residual activity at 10 uM; in short: as §1
[3] = biological target: T1, Ephrin type-B receptor 3 (Homo sapiens) (UniProt P54753); experiment: Inhibition of EPHB3 assessed as residual activity at 10 uM
T1 sequence (whole entry): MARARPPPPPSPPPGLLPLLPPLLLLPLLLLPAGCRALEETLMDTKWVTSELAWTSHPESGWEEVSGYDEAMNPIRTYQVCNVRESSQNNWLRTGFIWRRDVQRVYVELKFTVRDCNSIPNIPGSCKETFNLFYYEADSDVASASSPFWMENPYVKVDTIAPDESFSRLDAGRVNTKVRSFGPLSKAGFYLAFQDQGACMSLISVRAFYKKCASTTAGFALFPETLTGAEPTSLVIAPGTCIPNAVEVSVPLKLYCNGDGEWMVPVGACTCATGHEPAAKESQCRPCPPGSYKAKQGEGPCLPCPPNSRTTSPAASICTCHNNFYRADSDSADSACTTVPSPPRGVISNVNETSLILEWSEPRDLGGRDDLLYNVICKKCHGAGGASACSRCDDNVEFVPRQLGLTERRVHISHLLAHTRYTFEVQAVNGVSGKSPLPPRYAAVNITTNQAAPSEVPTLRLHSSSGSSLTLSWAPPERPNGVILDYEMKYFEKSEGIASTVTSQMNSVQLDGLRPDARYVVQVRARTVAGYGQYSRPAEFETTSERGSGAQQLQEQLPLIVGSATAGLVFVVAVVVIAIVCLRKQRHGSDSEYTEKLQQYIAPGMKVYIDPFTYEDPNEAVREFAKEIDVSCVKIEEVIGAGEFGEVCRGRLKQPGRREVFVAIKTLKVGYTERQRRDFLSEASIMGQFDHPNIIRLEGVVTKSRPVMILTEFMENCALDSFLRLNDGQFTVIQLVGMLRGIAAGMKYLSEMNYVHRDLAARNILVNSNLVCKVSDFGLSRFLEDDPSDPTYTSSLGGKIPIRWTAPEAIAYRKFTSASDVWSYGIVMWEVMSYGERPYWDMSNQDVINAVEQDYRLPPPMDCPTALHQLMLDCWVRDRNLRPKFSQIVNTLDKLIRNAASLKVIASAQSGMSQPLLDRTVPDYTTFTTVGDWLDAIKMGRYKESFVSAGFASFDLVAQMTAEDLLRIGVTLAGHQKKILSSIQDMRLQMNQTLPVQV
In short: (§2)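 Kinase panel screen run as a radioactive activity assay at single compound concentration. Score reported as percent activity remaining relative to DMSO controls (100%).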

[4] = biological target: MAP kinase-interacting serine/threonine-protein kinase 1 (Homo sapiens) (UniProt Q9BUB5); experiment: Inhibition of MNK1 assessed as residual activity at 10 uM; in short: as §1
[5] = biological target: Insulin-like growth factor 1 receptor (Homo sapiens) (UniProt P08069); experiment: Inhibition of IGF1R assessed as residual activity at 10 uM; in short: as §2
[6] = biological target: T2, MAP kinase-activated protein kinase 5 (Homo sapiens) (UniProt Q8IW41); experiment: Inhibition of PRAK assessed as residual activity at 10 uM; in short: as §1
T2 sequence (whole entry): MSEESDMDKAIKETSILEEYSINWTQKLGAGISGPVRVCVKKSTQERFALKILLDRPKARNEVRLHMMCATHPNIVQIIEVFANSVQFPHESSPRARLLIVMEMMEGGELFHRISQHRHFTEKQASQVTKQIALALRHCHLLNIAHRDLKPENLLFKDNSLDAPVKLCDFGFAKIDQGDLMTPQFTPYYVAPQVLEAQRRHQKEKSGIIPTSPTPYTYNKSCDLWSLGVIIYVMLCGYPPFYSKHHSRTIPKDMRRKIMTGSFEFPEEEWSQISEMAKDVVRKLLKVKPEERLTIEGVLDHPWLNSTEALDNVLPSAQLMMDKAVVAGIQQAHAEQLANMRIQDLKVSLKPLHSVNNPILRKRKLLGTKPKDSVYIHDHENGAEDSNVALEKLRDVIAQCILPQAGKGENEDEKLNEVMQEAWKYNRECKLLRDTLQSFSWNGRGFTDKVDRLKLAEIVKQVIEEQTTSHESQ

[7] = biological target: T3, Serine/threonine-protein kinase TBK1 (Homo sapiens) (UniProt Q9UHD2); experiment: Inhibition of TBK1 assessed as residual activity at 10 uM; in short: as §1
T3 sequence (whole entry): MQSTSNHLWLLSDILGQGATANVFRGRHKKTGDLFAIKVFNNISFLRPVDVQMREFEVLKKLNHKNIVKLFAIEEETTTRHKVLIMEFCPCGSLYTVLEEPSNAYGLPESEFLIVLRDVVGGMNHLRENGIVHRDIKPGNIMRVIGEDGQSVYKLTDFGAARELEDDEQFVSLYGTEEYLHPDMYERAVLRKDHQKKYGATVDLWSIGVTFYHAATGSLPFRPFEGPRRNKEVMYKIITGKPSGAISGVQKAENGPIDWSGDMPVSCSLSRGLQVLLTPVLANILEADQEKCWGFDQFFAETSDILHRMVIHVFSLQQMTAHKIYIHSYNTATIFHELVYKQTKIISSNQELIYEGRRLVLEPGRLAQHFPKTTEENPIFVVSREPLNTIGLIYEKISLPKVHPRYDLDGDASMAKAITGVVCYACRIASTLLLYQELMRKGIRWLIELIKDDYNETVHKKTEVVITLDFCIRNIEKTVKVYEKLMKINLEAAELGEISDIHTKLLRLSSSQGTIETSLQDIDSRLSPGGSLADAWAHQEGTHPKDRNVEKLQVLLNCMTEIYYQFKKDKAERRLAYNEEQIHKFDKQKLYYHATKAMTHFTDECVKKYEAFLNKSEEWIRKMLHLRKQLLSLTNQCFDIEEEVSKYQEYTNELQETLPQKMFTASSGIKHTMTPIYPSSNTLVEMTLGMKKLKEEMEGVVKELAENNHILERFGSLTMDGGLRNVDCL

MAP kinase-interacting serine/threonine-protein kinase 1 (Homo sapiens), sequence (Q9BUB5 whole entry, looked up): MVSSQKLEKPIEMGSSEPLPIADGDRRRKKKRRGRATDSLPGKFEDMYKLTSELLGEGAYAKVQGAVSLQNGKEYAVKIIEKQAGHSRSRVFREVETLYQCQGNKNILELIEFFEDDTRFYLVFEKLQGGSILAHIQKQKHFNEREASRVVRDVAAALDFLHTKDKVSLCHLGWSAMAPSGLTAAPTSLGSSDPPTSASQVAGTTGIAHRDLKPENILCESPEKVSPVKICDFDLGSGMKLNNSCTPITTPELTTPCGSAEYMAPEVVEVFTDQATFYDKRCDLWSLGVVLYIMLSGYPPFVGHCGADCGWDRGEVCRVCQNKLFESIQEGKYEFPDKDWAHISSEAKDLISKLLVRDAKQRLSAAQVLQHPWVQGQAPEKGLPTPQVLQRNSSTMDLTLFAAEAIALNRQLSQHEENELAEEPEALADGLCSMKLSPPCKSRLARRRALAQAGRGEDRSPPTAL
Mitogen-activated protein kinase kinase kinase 9 (Homo sapiens), sequence (P80192 whole entry, looked up): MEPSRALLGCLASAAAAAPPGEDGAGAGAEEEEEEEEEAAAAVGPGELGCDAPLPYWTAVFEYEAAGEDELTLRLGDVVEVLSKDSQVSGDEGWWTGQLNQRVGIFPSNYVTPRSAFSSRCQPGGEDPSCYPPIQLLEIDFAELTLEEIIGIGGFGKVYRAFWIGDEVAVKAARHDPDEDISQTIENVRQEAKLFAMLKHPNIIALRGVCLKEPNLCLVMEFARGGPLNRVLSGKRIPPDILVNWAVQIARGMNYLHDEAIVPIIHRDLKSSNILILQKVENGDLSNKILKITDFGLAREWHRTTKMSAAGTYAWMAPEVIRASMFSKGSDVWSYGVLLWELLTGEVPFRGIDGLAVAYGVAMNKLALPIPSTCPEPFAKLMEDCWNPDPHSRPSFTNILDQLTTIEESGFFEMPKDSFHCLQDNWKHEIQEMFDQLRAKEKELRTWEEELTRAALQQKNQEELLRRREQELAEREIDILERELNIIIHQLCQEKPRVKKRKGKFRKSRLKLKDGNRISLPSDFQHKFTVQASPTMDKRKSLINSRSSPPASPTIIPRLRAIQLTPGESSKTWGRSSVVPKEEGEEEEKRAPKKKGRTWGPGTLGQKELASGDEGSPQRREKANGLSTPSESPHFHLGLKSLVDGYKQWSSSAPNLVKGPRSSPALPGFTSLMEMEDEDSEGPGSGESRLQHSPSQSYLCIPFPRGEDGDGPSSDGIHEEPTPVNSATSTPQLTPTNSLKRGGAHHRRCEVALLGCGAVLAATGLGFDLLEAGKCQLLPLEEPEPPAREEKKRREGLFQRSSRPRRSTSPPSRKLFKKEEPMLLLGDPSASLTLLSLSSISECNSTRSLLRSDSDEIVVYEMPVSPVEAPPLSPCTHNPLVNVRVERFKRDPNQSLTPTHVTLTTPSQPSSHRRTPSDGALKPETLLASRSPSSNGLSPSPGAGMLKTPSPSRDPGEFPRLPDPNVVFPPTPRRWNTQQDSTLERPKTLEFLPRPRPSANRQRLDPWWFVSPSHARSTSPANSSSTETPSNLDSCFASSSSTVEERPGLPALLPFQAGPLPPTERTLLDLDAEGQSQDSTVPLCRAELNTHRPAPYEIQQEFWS
Serine/threonine-protein kinase PAK 6 (Homo sapiens), sequence (Q9NQU5 whole entry, looked up): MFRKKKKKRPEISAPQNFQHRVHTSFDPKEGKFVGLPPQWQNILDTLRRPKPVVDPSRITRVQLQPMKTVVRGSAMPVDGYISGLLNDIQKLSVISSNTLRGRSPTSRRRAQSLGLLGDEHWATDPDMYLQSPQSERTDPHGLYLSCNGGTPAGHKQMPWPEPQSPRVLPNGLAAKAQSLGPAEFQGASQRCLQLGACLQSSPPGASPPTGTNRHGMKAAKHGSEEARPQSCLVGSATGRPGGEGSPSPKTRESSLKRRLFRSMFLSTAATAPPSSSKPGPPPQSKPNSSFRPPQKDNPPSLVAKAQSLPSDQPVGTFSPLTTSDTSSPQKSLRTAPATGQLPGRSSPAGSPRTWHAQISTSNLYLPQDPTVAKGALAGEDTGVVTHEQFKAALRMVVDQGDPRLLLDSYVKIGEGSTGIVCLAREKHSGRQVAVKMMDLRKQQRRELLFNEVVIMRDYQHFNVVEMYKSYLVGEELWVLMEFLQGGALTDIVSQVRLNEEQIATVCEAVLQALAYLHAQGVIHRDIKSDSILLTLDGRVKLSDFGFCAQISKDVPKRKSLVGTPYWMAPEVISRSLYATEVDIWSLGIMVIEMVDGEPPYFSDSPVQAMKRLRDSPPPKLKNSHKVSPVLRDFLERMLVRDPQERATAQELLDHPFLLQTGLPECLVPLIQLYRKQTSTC
Insulin-like growth factor 1 receptor (Homo sapiens), sequence (P08069 31-736 limits assumed): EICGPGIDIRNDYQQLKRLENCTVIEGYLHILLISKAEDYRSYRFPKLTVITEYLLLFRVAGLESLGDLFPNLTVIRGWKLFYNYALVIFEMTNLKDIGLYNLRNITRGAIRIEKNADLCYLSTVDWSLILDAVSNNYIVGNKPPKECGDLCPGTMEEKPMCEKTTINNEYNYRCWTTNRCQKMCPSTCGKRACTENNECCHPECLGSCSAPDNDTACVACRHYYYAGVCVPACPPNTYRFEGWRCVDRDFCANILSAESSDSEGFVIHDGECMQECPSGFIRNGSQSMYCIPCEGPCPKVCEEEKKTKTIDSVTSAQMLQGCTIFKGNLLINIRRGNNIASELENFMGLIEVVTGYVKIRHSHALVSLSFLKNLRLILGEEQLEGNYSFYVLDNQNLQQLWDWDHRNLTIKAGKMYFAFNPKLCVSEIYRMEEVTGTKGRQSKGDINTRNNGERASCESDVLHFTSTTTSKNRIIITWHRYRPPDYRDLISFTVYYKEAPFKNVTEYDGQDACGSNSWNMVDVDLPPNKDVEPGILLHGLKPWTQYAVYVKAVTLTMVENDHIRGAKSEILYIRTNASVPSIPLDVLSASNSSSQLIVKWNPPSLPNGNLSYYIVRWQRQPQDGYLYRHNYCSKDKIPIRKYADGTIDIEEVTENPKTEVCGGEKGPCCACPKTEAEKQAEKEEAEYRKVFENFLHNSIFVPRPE
Insulin-like growth factor 1 receptor (Homo sapiens), sequence (P08069 741-1367 limits assumed): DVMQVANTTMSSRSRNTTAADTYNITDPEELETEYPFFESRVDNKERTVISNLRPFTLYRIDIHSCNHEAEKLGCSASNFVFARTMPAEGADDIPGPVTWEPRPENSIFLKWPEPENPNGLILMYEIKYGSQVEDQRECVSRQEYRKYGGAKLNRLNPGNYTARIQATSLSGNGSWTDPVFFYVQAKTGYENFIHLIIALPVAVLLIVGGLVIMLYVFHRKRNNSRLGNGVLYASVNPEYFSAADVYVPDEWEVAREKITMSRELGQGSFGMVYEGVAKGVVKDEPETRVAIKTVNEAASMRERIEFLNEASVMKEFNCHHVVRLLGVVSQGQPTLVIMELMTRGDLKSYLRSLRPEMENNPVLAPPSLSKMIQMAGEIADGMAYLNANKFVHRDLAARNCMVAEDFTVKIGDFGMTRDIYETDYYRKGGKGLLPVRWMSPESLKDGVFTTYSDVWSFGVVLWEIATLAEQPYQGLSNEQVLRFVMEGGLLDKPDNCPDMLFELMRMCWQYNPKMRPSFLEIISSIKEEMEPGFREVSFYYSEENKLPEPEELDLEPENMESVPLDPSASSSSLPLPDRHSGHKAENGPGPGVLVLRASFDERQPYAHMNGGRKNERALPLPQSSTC

Activity [1] | Activity [2] | Activity [3] | Activity [4] | Activity [5] | Activity [6] | Activity [7] | SMILES
82% | 100% | 95% | 61% | 73% | 88% | 82% | CN(C)C/C=C/C(=O)Nc1ccc2c(C#N)cnc(Nc3cccc(Br)c3)c2c1
91% | 87% | 90% | 95% | 65% | 100% | 87% | CN1CCN(CCC(=O)Nc2ccc3c(C#N)cnc(Nc4cccc(Br)c4)c3c2)CC1
87% | 100% | 100% | 82% | 59% | 100% | 99% | CN(C)CCCC(=O)Nc1ccc2c(C#N)cnc(Nc3cccc(Br)c3)c2c1
